Reference: ChEMBL document CHEMBL1151813, “Synthesis and cytotoxicity of bidesmosidic betulin and betulinic acid saponins” (J Nat Prod, 2009)

Experiments:
[1] = tested on: A549; assay: Cytotoxicity against human A549 cells after 48 hrs; type: functional, cell-based; settings: A549, 48 h
Procedure, shortened: (§1)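 Cells grown in MEM (Earle's salts, L-glutamine) with 10% FBS, vitamins, amino acids, pyruvate, penicillin/streptomycin at 37 °C, 5% CO2. 5 × 10³ cells/well adhered 16 h, then increasing concentrations in DMSO (final 0.5% v/v) for 48 h. Resazurin fluorescence read at ex 530/em 590 nm; survival vs control wells after blank subtraction. Three experiments in triplicate; IC50 as mean ± standard deviation.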

[2] = tested on: DLD-1; assay: Cytotoxicity against human DLD1 cells after 48 hrs; type: functional, cell-based; settings: DLD-1, 48 h; procedure, shortened: as §1
[3] = tested on: MCF7; assay: Cytotoxicity against human MCF7 cells after 48 hrs; type: functional, cell-based; settings: MCF7, 48 h; procedure, shortened: as §1
[4] = tested on: PC-3; assay: Cytotoxicity against human PC3 cells after 48 hrs; type: functional, cell-based; settings: PC-3, 48 h; procedure, shortened: as §1
[5] = Cytotoxicity against human WS1 cells after 48 hrs; type: cell-based; settings: WS1, 48 h

SMILES	IC50 [1]	IC50 [2]	IC50 [3]	IC50 [4]	IC50 [5]
C=C(C)[C@@H]1CC[C@]2(CO[C@@H]3O[C@H](CO)[C@@H](O)[C@H](O)[C@H]3O)CC[C@]3(C)[C@H](CC[C@@H]4[C@@]5(C)CC[C@H](O[C@@H]6O[C@@H](C)[C@H](O)[C@@H](O)[C@H]6O)C(C)(C)[C@@H]5CC[C@]43C)[C@@H]12	16.8 µM	10.6 µM	9 µM	6.9 µM	5.3 µM
C=C(C)[C@@H]1CC[C@]2(C(=O)O[C@@H]3O[C@H](CO)[C@@H](O)[C@H](O)[C@H]3O)CC[C@]3(C)[C@H](CC[C@@H]4[C@@]5(C)CC[C@H](O[C@@H]6O[C@H](CO)[C@@H](O)[C@H](O)[C@H]6O)C(C)(C)[C@@H]5CC[C@]43C)[C@@H]12	> 100 µM	> 100 µM	20 µM	66 µM	35 µM
C=C(C)[C@@H]1CC[C@]2(CO[C@@H]3O[C@H](CO)[C@@H](O)[C@H](O)[C@H]3O)CC[C@]3(C)[C@H](CC[C@@H]4[C@@]5(C)CC[C@H](O[C@@H]6OC[C@H](O)[C@H](O)[C@H]6O)C(C)(C)[C@@H]5CC[C@]43C)[C@@H]12	> 100 µM	19 µM	9.5 µM	5.3 µM	4.5 µM
C=C(C)[C@@H]1CC[C@]2(C(=O)O[C@@H]3O[C@H](CO)[C@@H](O)[C@H](O)[C@H]3O)CC[C@]3(C)[C@H](CC[C@@H]4[C@@]5(C)CC[C@H](O)C(C)(C)[C@@H]5CC[C@]43C)[C@@H]12	> 100 µM	> 100 µM	> 100 µM	> 100 µM	> 100 µM
C=C(C)[C@@H]1CC[C@]2(C(=O)O[C@@H]3O[C@H](CO)[C@@H](O)[C@H](O)[C@H]3O)CC[C@]3(C)[C@H](CC[C@@H]4[C@@]5(C)CC[C@H](O[C@@H]6OC[C@H](O)[C@H](O)[C@H]6O)C(C)(C)[C@@H]5CC[C@]43C)[C@@H]12	76 µM	60 µM	23 µM	68 µM	50 µM
C=C(C)[C@@H]1CC[C@]2(CO[C@@H]3O[C@H](CO)[C@@H](O)[C@H](O)[C@H]3O)CC[C@]3(C)[C@H](CC[C@@H]4[C@@]5(C)CC[C@H](O[C@@H]6O[C@H](CO)[C@@H](O)[C@H](O)[C@H]6O)C(C)(C)[C@@H]5CC[C@]43C)[C@@H]12	> 100 µM	27 µM	14.5 µM	> 100 µM	20 µM
C=C(C)[C@@H]1CC[C@]2(CO[C@@H]3O[C@@H](C)[C@H](O)[C@@H](O)[C@H]3O)CC[C@]3(C)[C@H](CC[C@@H]4[C@@]5(C)CC[C@H](O[C@@H]6O[C@@H](C)[C@H](O)[C@@H](O)[C@H]6O)C(C)(C)[C@@H]5CC[C@]43C)[C@@H]12	1.9 µM	1.9 µM	1.7 µM	1.8 µM	1.3 µM
C=C(C)[C@@H]1CC[C@]2(C(=O)O[C@@H]3O[C@H](CO)[C@@H](O)[C@H](O)[C@H]3O)CC[C@]3(C)[C@H](CC[C@@H]4[C@@]5(C)CC[C@H](O[C@@H]6O[C@@H](C)[C@H](O)[C@@H](O)[C@H]6O)C(C)(C)[C@@H]5CC[C@]43C)[C@@H]12	23 µM	11 µM	5.7 µM	11.2 µM	9 µM
C=C(C)[C@@H]1CC[C@]2(C(=O)O[C@@H]3O[C@@H](C)[C@H](O)[C@@H](O)[C@H]3O)CC[C@]3(C)[C@H](CC[C@@H]4[C@@]5(C)CC[C@H](O[C@@H]6O[C@@H](C)[C@H](O)[C@@H](O)[C@H]6O)C(C)(C)[C@@H]5CC[C@]43C)[C@@H]12	7.2 µM	7.3 µM	6 µM	7.2 µM	4.9 µM
C=C(C)[C@@H]1CC[C@]2(CO[C@@H]3O[C@H](CO)[C@@H](O)[C@H](O)[C@H]3O)CC[C@]3(C)[C@H](CC[C@@H]4[C@@]5(C)CC[C@H](O)C(C)(C)[C@@H]5CC[C@]43C)[C@@H]12	> 100 µM	> 100 µM	> 100 µM	> 100 µM	> 100 µM
C=C(C)[C@@H]1CC[C@]2(C(=O)O)CC[C@]3(C)[C@H](CC[C@@H]4[C@@]5(C)CC[C@H](O)C(C)(C)[C@@H]5CC[C@]43C)[C@@H]12 [BETULINIC ACID]	10.3 µM	15 µM	41 µM	40 µM	12 µM
C=C(C)[C@@H]1CC[C@]2(CO)CC[C@]3(C)[C@H](CC[C@@H]4[C@@]5(C)CC[C@H](O)C(C)(C)[C@@H]5CC[C@]43C)[C@@H]12 [BETULIN]	3.8 µM	6.6 µM	23.3 µM	17.9 µM	3.6 µM
COc1cc([C@@H]2c3cc4c(cc3[C@@H](O[C@@H]3O[C@@H]5CO[C@@H](C)O[C@H]5[C@H](O)[C@H]3O)[C@H]3COC(=O)[C@H]23)OCO4)cc(OC)c1O [ETOPOSIDE]	1.2 µM	27 µM	0.7 µM	1.7 µM	34 µM
